Results as given in ChEMBL document CHEMBL1131215, “Anhydrolide macrolides. 1. Synthesis and antibacterial activity of 2,3-anhydro-6-O-methyl 11,12-carbamate erythromycin A analogues” (1998).
≈ marks a conversion by molar mass, not a printed value.

Assays:
Assay type in all cases: functional
Staphylococcus aureus [1] = test: In vitro antibacterial activity against 6538P strain of Staphylococcus aureus
Outline: (§1)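 MIC determined by standard agar dilution; values in μg/mL.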

Staphylococcus aureus [2] = test: In vitro antibacterial activity against A5177 strain of Staphylococcus aureus; outline: as §1
Streptococcus pneumoniae [3] = test: In vitro antibacterial activity against 5649 strain of Streptococcus pneumoniae; outline: as §1
Streptococcus pyogenes [4] = test: In vitro antibacterial activity against 930 strain of Streptococcus pyogenes; outline: as §1
Streptococcus pneumoniae [5] = test: In vitro antibacterial activity against ATCC 6303 strain of Streptococcus pneumoniae; outline: as §1
Streptococcus pyogenes [6] = test: In vitro antibacterial activity against PIU 2548 strain of Streptococcus pyogenes; outline: as §1
[7] = In vitro antibacterial activity against A-5278 strain of Staphylococcus aureus; outline: as §1
Haemophilus influenzae = test: In vitro antibacterial activity against DILL strain of Haemophilus influenzae.; outline: as §1
Streptococcus pneumoniae [8] = test: In vitro antibacterial activity against 5979 strain of Streptococcus pneumoniae; outline: as §1
[9] = Streptococcus pneumoniae, ATCC 6303

MIC (Haemophilus influenzae) | MIC (Staphylococcus aureus [1]; Staphylococcus aureus) | MIC (Staphylococcus aureus [2]; Staphylococcus aureus) | MIC (Streptococcus pneumoniae [3]; Streptococcus pneumoniae) | MIC (Streptococcus pneumoniae [5]; [9]) | MIC (Streptococcus pyogenes [6]; Streptococcus pyogenes) | MIC (Streptococcus pyogenes [4]; Streptococcus pyogenes) | Compound | further results
 |  |  |  |  |  |  | CC[C@H]1OC(=O)/C(C)=C/[C@H](C)[C@@H](O[C@@H]2O[C@H](C)C[C@H](N(C)C)[C@H]2O)[C@@](C)(OC)C[C@@H](C)C(=O)[C@H](C)[C@H]2N(CCc3ccc(Oc4ccccc4)cc3)C(=O)O[C@]12C (stereo in doubt; 15) | MIC (Staphylococcus aureus [1]): 25 µg/mL (≈ 31.5 µM); MIC (Staphylococcus aureus [2]): 25 µg/mL (≈ 31.5 µM); MIC (Streptococcus pneumoniae [3]): 8 µg/mL (≈ 10.1 µM); MIC (Streptococcus pyogenes [4]): 6.2 µg/mL (≈ 7.82 µM); MIC (Streptococcus pneumoniae [5]): 4 µg/mL (≈ 5.04 µM); MIC (Streptococcus pyogenes [6]): 3.1 µg/mL (≈ 3.91 µM); MIC [7]: 12.5 µg/mL (≈ 15.8 µM)
16 µg/mL (≈ 21.9 µM) | 0.39 µg/mL (≈ 0.533 µM) | 0.39 µg/mL (≈ 0.533 µM) | 1 µg/mL (≈ 1.37 µM) | 0.03 µg/mL (≈ 0.041 µM) | 0.2 µg/mL (≈ 0.273 µM) |  | CC[C@H]1OC(=O)/C(C)=C/[C@H](C)[C@@H](O[C@@H]2O[C@H](C)C[C@H](N(C)C)[C@H]2O)[C@@](C)(OC)C[C@@H](C)C(=O)[C@H](C)[C@H]2N(CCCOc3ccncc3)C(=O)O[C@]12C | 
 |  |  |  |  |  | 25 µg/mL (≈ 35 µM) | CC[C@H]1OC(=O)/C(C)=C/[C@H](C)[C@@H](O[C@@H]2O[C@H](C)C[C@H](N(C)C)[C@H]2O)[C@@](C)(OC)C[C@@H](C)C(=O)[C@H](C)[C@H]2N(CCCc3ccccc3)C(=O)O[C@]12C (stereo in doubt; 11) | MIC (Staphylococcus aureus [1]): 25 µg/mL (≈ 35 µM); MIC (Staphylococcus aureus [2]): 25 µg/mL (≈ 35 µM); MIC (Streptococcus pyogenes [6]): 6.2 µg/mL (≈ 8.67 µM)
 | 1.56 µg/mL (≈ 2.28 µM) | 1.56 µg/mL (≈ 2.28 µM) | 2 µg/mL (≈ 2.93 µM) | 0.25 µg/mL (≈ 0.366 µM) | 0.39 µg/mL (≈ 0.571 µM) |  | CCOCCCN1C(=O)O[C@]2(C)[C@@H](CC)OC(=O)/C(C)=C/[C@H](C)[C@@H](O[C@@H]3O[C@H](C)C[C@H](N(C)C)[C@H]3O)[C@@](C)(OC)C[C@@H](C)C(=O)[C@H](C)[C@@H]12 | 
32 µg/mL (≈ 41.8 µM) | 1.56 µg/mL (≈ 2.04 µM) |  | 4 µg/mL (≈ 5.22 µM) | 0.25 µg/mL (≈ 0.326 µM) | 0.39 µg/mL (≈ 0.509 µM) |  | CC[C@H]1OC(=O)/C(C)=C/[C@H](C)[C@@H](O[C@@H]2O[C@H](C)C[C@H](N(C)C)[C@H]2O)[C@@](C)(OC)C[C@@H](C)C(=O)[C@H](C)[C@H]2N(CCCc3cnc4ccccc4c3)C(=O)O[C@]12C | 
 | 6.2 µg/mL (≈ 7.94 µM) | 3.1 µg/mL (≈ 3.97 µM) |  |  | 6.2 µg/mL (≈ 7.94 µM) | 25 µg/mL (≈ 32 µM) | CC[C@H]1OC(=O)/C(C)=C/[C@H](C)[C@@H](O[C@@H]2O[C@H](C)C[C@H](N(C)C)[C@H]2O)[C@@](C)(OC)C[C@@H](C)C(=O)/C(C)=C/[C@]1(C)OC(=O)NCCCOc1ccc2ccccc2c1 | MIC ([7]; Staphylococcus aureus): 50 µg/mL (≈ 64 µM)
 | 0.78 µg/mL (≈ 1.14 µM) | 0.78 µg/mL (≈ 1.14 µM) | 2 µg/mL (≈ 2.91 µM) | 0.25 µg/mL (≈ 0.364 µM) | 0.2 µg/mL (≈ 0.291 µM) |  | CC[C@H]1OC(=O)/C(C)=C/[C@H](C)[C@@H](O[C@@H]2O[C@H](C)C[C@H](N(C)C)[C@H]2O)[C@@](C)(OC)C[C@@H](C)C(=O)[C@H](C)[C@H]2N(Cc3ccccc3)C(=O)O[C@]12C | 
16 µg/mL (≈ 21.9 µM) | 0.39 µg/mL (≈ 0.534 µM) | 0.39 µg/mL (≈ 0.534 µM) |  |  | 0.39 µg/mL (≈ 0.534 µM) | 25 µg/mL (≈ 34.2 µM) | CC[C@H]1OC(=O)/C(C)=C/[C@H](C)[C@@H](O[C@@H]2O[C@H](C)C[C@H](N(C)C)[C@H]2O)[C@@](C)(OC)C[C@@H](C)C(=O)[C@H](C)[C@H]2N(CCCOc3ccccc3)C(=O)O[C@]12C | MIC ([7]; Staphylococcus aureus): 50 µg/mL (≈ 68.4 µM)
 |  |  |  |  |  |  | CC[C@H]1OC(=O)/C(C)=C/[C@H](C)[C@@H](O[C@@H]2O[C@H](C)C[C@H](N(C)C)[C@H]2O)[C@@](C)(OC)C[C@@H](C)C(=O)[C@H](C)[C@H]2NC(=O)O[C@@]21C (stereo in doubt; 7) | MIC (Staphylococcus aureus [1]): 25 µg/mL (≈ 41.9 µM); MIC (Streptococcus pyogenes [6]): 6.2 µg/mL (≈ 10.4 µM)
 | 0.78 µg/mL (≈ 1.02 µM) |  | 0.03 µg/mL (≈ 0.0392 µM) | < 0.004 µg/mL | 0.39 µg/mL (≈ 0.51 µM) | 12.5 µg/mL (≈ 16.3 µM) | CC[C@H]1OC(=O)/C(C)=C/[C@H](C)[C@@H](O[C@@H]2O[C@H](C)C[C@H](N(C)C)[C@H]2O)[C@@](C)(OC)C[C@@H](C)C(=O)[C@H](C)[C@H]2N(CCCOc3ccc(Cl)cc3)C(=O)O[C@]12C | MIC ([7]; Staphylococcus aureus): 50 µg/mL (≈ 65.3 µM)
> 64 µg/mL | 6.2 µg/mL (≈ 8.33 µM) |  | < 0.004 µg/mL | < 0.004 µg/mL | 0.39 µg/mL (≈ 0.524 µM) |  | CC[C@H]1OC(=O)/C(C)=C/[C@H](C)[C@@H](O[C@@H]2O[C@H](C)C[C@H](N(C)C)[C@H]2O)[C@@](C)(OC)C[C@@H](C)C(=O)[C@H](C)[C@H]2N(CCCN(C)c3ccccc3)C(=O)O[C@]12C | 
32 µg/mL (≈ 44.7 µM) | 1.56 µg/mL (≈ 2.18 µM) | 0.78 µg/mL (≈ 1.09 µM) | 2 µg/mL (≈ 2.79 µM) | 0.5 µg/mL (≈ 0.698 µM) | 0.2 µg/mL (≈ 0.279 µM) |  | CC[C@H]1OC(=O)/C(C)=C/[C@H](C)[C@@H](O[C@@H]2O[C@H](C)C[C@H](N(C)C)[C@H]2O)[C@@](C)(OC)C[C@@H](C)C(=O)[C@H](C)[C@H]2N(CCc3ccc(N)cc3)C(=O)O[C@]12C | 
16 µg/mL (≈ 22.3 µM) | 0.78 µg/mL (≈ 1.09 µM) | 0.78 µg/mL (≈ 1.09 µM) | 0.5 µg/mL (≈ 0.697 µM) | 0.125 µg/mL (≈ 0.174 µM) | 0.39 µg/mL (≈ 0.544 µM) |  | CC[C@H]1OC(=O)/C(C)=C/[C@H](C)[C@@H](O[C@@H]2O[C@H](C)C[C@H](N(C)C)[C@H]2O)[C@@](C)(OC)C[C@@H](C)C(=O)[C@H](C)[C@H]2N(CCc3ccc(O)cc3)C(=O)O[C@]12C | 
64 µg/mL (≈ 94 µM) | 3.1 µg/mL (≈ 4.55 µM) | 3.1 µg/mL (≈ 4.55 µM) | 2 µg/mL (≈ 2.94 µM) | 0.5 µg/mL (≈ 0.734 µM) | 0.39 µg/mL (≈ 0.573 µM) |  | C=COCCCN1C(=O)O[C@]2(C)[C@@H](CC)OC(=O)/C(C)=C/[C@H](C)[C@@H](O[C@@H]3O[C@H](C)C[C@H](N(C)C)[C@H]3O)[C@@](C)(OC)C[C@@H](C)C(=O)[C@H](C)[C@@H]12 | 
 |  |  | 4 µg/mL (≈ 4.38 µM) | 1 µg/mL (≈ 1.1 µM) |  |  | CC[C@H]1OC(=O)/C(C)=C/[C@H](C)[C@@H](O[C@@H]2O[C@H](C)C[C@H](N(C)C)[C@H]2O)[C@@](C)(OC)C[C@@H](C)C(=O)[C@H](C)[C@H]2N(CCc3ccc(OCc4ccccc4)c(OCc4ccccc4)c3)C(=O)O[C@]12C | MIC (Streptococcus pneumoniae [8]): 8 µg/mL (≈ 8.76 µM)
> 64 µg/mL | 6.2 µg/mL (≈ 8.49 µM) |  | 2 µg/mL (≈ 2.74 µM) | 0.03 µg/mL (≈ 0.0411 µM) | 3.1 µg/mL (≈ 4.25 µM) | 50 µg/mL (≈ 68.5 µM) | CC[C@H]1OC(=O)/C(C)=C/[C@H](C)[C@@H](O[C@@H]2O[C@H](C)C[C@H](N(C)C)[C@H]2O)[C@@](C)(OC)C[C@@H](C)C(=O)[C@H](C)[C@H]2N(CCNCc3ccccc3)C(=O)O[C@]12C | 
 | 25 µg/mL (≈ 40.9 µM) | 25 µg/mL (≈ 40.9 µM) |  |  | 25 µg/mL (≈ 40.9 µM) | 50 µg/mL (≈ 81.7 µM) | CC[C@H]1OC(=O)/C(C)=C/[C@H](C)[C@@H](O[C@@H]2O[C@H](C)C[C@H](N(C)C)[C@H]2O)[C@@](C)(OC)C[C@@H](C)C(=O)/C(C)=C/[C@]1(C)OC(=O)OC | 
32 µg/mL (≈ 43.9 µM) | 0.39 µg/mL (≈ 0.535 µM) | 0.39 µg/mL (≈ 0.535 µM) |  |  | 0.39 µg/mL (≈ 0.535 µM) | 12.5 µg/mL (≈ 17.1 µM) | CC[C@H]1OC(=O)/C(C)=C/[C@H](C)[C@@H](O[C@@H]2O[C@H](C)C[C@H](N(C)C)[C@H]2O)[C@@](C)(OC)C[C@@H](C)C(=O)[C@H](C)[C@H]2N(CCCCc3ccccc3)C(=O)O[C@]12C | MIC ([7]; Staphylococcus aureus): 50 µg/mL (≈ 68.6 µM)
4 µg/mL (≈ 5.45 µM) | 0.2 µg/mL (≈ 0.273 µM) | 3.1 µg/mL (≈ 4.22 µM) | 8 µg/mL (≈ 10.9 µM) |  | 3.1 µg/mL (≈ 4.22 µM) |  | CC[C@H]1OC(=O)[C@H](C)[C@@H](O[C@H]2C[C@@](C)(OC)[C@@H](O)[C@H](C)O2)[C@H](C)[C@@H](O[C@@H]2O[C@H](C)C[C@H](N(C)C)[C@H]2O)[C@](C)(O)C[C@@H](C)C(=O)[C@H](C)[C@@H](O)[C@]1(C)O [ERYTHROMYCIN] | MIC (Streptococcus pneumoniae [5]): 0.06 µg/mL (≈ 0.0818 µM)
 | 12.5 µg/mL (≈ 19.6 µM) | 12.5 µg/mL (≈ 19.6 µM) | 2 µg/mL (≈ 3.13 µM) | 2 µg/mL (≈ 3.13 µM) | 1.56 µg/mL (≈ 2.44 µM) |  | CC[C@H]1OC(=O)/C(C)=C/[C@H](C)[C@@H](O[C@@H]2O[C@H](C)C[C@H](N(C)C)[C@H]2O)[C@@](C)(OC)C[C@@H](C)C(=O)[C@H](C)[C@H]2N(C(C)C)C(=O)O[C@]12C | 
